Activity calls are given as the source filed them. No cut-off for these calls is given here. Non-standard residues stand in square brackets, D forms with d. Residues, ends and D or L forms follow the SMILES beside them. Groups on a side chain read outwards from the residue. Ahx = NCCCCCC(=O)O
How the values were obtained:
BL-41 [1] = experiment: Induction of apoptosis in CD40-positive human BL41 cells assessed as detection of phosphatidylserine expression using annexin V-FITC and propidium iodine staining by flow cytometry; format: functional, cell-based
In short: (§1)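 BL41 Burkitt lymphoma cells in RPMI 1640 with 10% FBS were seeded at 5×10^5 ml⁻¹ and exposed to inducers at 37 °C (16 h). Apoptosis was read by flow cytometry, either as loss of DiOC₆(3) uptake (Δψm) or as annexin V–FITC/PI co-staining. Specific apoptosis % = (treated − control)×100/(100 − control). Values are means of three independent experiments.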

BL-41 [2] = experiment: Induction of apoptosis in CD40-positive human BL41 cells assessed as decrease in mitochondrial membrane potential after 16 hrs by mean fluorescence intensity; format: functional, cell-based; in short: as §1
BL-41 [3] = experiment: Induction of apoptosis in CD40-positive human BL41 cells assessed as decrease in reduction in DiOC6 dye uptake after DAPI staining by epifluorescence microscopy; format: functional, cell-based
[4] = biological target: T1, Tumor necrosis factor receptor superfamily member 5 (Homo sapiens, UniProt P25942); experiment: Inhibition of recombinant human CD40L:mouse CD8 tail binding to human CD40 by surface plasmon resonance method
T1 sequence (P25942 whole entry): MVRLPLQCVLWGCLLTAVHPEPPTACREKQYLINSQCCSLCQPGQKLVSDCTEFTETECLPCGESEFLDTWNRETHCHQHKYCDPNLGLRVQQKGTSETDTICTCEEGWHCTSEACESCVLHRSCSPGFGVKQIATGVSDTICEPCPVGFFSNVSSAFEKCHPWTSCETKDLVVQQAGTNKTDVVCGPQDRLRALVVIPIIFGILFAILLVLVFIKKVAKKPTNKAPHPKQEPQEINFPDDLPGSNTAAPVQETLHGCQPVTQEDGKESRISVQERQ
In short: (§2)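 hCD40:mIg was captured on an anti-mouse Ig chip. A fixed amount of soluble hCD40L:CD8 was premixed with increasing ligand concentrations, and the mixtures were injected at 25 °C in HBS-EP, 30 µl min⁻¹, 5 min association and 5 min dissociation. Regeneration was 50 mM HCl. Inhibition of CD40L binding was taken from reference-subtracted sensorgrams.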

BL-41 [5] = experiment: Induction of apoptosis in CD40-positive human BL41 cells assessed as level of CD40 expression by mean fluorescence intensity; format: functional, cell-based
D1 [6] = experiment: Induction of mouse D1 cell maturation assessed as CD80 expression at 5 to 10 uM after 48 hrs by flow cytometry in presence of 10 ug/ml LPS inhibitor polymyxin B; format: functional, cell-based
In short: (§3)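 D1 cells (2×10^5 ml⁻¹, 48 h preculture) were treated 48 h with inducers in fresh medium. Assays were also run with polymyxin B present to exclude LPS-driven activation, and LPS at 10 µg ml⁻¹ was the reference stimulus. Cells were harvested in PBS/EDTA and surface maturation markers were measured by flow cytometry.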

D1 [7] = experiment: Induction of mouse D1 cell maturation assessed as CD86 expression at 5 to 10 uM after 48 hrs by flow cytometry in presence of 10 ug/ml LPS inhibitor polymyxin B; format: functional, cell-based; in short: as §3
D1 [8] = experiment: Induction of mouse D1 cell maturation assessed as CD54 expression at 5 to 10 uM after 48 hrs by flow cytometry in presence of 10 ug/ml LPS inhibitor polymyxin B; format: functional, cell-based; in short: as §3
[9] = biological target: T1, Tumor necrosis factor receptor superfamily member 5; experiment: Inhibition of recombinant human CD40L:mouse CD8 tail binding to human CD40 at 10 uM by surface plasmon resonance method; in short: as §2
A20 = experiment: Induction of apoptosis in mouse CD40-expressing mouse A20 cells assessed as decrease in mitochondrial membrane potential after 16 hrs by mean fluorescence intensity; format: functional, cell-based
In short: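 Mouse A20 lymphoma cells treated at 37 °C and analysed by flow cytometry for reduced DiOC₆(3) uptake (loss of mitochondrial membrane potential). Result given as percentage specific apoptosis relative to untreated control cells.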

[10] = Activation of NF-kappaB pathway in mouse D1 cells assessed as increased degradation of IkappaBalpha protein by immunoblotting assay; format: functional, cell-based
In short: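 D1 dendritic cells grown in IMDM with 10% FBS and 30% NIH/3T3 supernatant as GM-CSF source; 2×10^5 cells ml⁻¹ precultured 48 h, then fresh medium with inducers added. Cells washed, harvested in PBS/2 mM EDTA, lysed and immunoblotted for IκBα, with actin as loading reference; IκBα/actin band intensity ratio reported.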

[11] = biological target: T2, Tumor necrosis factor receptor superfamily member 1B (Homo sapiens) (UniProt P20333); experiment: Binding affinity to human Tumor necrosis factor receptor 2 by surface plasmon resonance method
T2 sequence (whole entry): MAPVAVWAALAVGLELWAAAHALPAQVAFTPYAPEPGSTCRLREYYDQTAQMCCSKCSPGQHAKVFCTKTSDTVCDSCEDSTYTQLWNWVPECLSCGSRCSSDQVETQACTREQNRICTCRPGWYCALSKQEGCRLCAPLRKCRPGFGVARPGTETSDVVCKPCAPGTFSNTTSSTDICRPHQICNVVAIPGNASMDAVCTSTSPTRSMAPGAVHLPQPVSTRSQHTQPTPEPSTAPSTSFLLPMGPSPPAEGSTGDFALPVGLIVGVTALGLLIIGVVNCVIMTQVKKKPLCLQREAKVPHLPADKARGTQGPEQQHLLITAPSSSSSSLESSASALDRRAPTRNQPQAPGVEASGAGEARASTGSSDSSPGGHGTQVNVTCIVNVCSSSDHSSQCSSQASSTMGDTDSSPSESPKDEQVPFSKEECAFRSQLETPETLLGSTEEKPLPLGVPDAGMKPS
In short: (§4)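 TNFR:Fc fusion proteins were captured on an anti-Ig-coated CM5 chip at equivalent protein mass. An irrelevant IgG2a served as control surface. Ligands were injected at several concentrations at 25 °C in HBS-EP running buffer, pH 7.4, 30 µl min⁻¹ flow, 5 min association and 5 min dissociation, with 50 mM HCl regeneration. Reference-subtracted sensorgrams were fitted to binding models.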

[12] = biological target: Tumor necrosis factor receptor superfamily member 3 (Homo sapiens) (UniProt P36941); experiment: Binding affinity to human lymphotoxin beta receptor by surface plasmon resonance method
Tumor necrosis factor receptor superfamily member 3 (Homo sapiens), sequence (P36941 whole entry, the tested form may be a part): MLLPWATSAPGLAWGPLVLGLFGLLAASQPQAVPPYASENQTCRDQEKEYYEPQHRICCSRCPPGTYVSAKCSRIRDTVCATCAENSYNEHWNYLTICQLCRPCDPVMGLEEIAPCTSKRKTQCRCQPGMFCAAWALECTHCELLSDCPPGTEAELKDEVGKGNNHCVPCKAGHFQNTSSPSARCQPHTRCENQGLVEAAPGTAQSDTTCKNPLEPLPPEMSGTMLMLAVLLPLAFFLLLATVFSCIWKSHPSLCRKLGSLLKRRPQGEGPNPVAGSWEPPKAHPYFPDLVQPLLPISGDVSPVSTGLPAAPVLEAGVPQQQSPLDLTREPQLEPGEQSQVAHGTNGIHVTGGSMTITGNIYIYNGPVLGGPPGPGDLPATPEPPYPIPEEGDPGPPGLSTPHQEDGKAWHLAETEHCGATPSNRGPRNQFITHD
In short: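 TNFR:Fc fusion captured at 5 µl min⁻¹ on a CM5 chip precoated by amine coupling with rabbit anti-mouse Ig or goat anti-human Ig (~10,000 RU). Mimetics injected at several concentrations at 30 µl min⁻¹, 5 min association and 5 min dissociation, 25 °C, HBS-EP pH 7.4. Regeneration 30 s with 50 mM HCl. Control-channel sensorgrams subtracted and fitted to binding models.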

D1 [13] = experiment: Induction of interleukin-12 production in mouse D1 cells by RT-PCR method; format: functional, cell-based
In short: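 D1 cells, precultured 48 h at 2×10^5 ml⁻¹, were given fresh medium containing inducers. After incubation, RNA was analysed by comparative RT-PCR for IL-12 p40 mRNA, with Gapdh as housekeeping control. LPS at 10 µg ml⁻¹ served as reference stimulus.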

[14] = biological target: T3, Tumor necrosis factor receptor superfamily member 1A (Homo sapiens) (UniProt P19438); experiment: Binding affinity to human TNFR1 by surface plasmon resonance method; in short: as §4
T3 sequence (whole entry): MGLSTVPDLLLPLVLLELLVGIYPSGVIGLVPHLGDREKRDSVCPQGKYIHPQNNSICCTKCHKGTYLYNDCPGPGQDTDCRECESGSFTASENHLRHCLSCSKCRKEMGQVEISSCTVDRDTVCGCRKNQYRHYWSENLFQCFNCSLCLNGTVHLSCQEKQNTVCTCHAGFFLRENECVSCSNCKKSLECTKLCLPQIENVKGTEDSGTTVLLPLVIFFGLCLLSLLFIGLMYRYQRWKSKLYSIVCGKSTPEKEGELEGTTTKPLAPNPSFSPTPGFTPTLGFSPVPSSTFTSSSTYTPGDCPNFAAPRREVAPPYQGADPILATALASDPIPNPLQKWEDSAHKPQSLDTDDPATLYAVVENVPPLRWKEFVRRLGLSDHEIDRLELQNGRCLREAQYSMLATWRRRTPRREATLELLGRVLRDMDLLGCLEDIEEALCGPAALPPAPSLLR

[15] = biological target: T4, Tumor necrosis factor receptor superfamily member 17 (Mus musculus) (UniProt O88472); experiment: Binding affinity to mouse B-cell maturation protein by surface plasmon resonance method; in short: as §4
T4 sequence (whole entry): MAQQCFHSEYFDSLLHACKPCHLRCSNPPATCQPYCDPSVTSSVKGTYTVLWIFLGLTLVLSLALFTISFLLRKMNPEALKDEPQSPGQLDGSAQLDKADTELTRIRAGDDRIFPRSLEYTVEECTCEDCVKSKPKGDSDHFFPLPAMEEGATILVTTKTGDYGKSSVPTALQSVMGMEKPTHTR

[16] = biological target: Tumor necrosis factor receptor superfamily member 10A (Homo sapiens) (UniProt O00220); experiment: Binding affinity to human TNF-related apoptosis-inducing ligand receptor 1 by surface plasmon resonance method; in short: as §4
Tumor necrosis factor receptor superfamily member 10A (Homo sapiens), sequence (O00220 whole entry): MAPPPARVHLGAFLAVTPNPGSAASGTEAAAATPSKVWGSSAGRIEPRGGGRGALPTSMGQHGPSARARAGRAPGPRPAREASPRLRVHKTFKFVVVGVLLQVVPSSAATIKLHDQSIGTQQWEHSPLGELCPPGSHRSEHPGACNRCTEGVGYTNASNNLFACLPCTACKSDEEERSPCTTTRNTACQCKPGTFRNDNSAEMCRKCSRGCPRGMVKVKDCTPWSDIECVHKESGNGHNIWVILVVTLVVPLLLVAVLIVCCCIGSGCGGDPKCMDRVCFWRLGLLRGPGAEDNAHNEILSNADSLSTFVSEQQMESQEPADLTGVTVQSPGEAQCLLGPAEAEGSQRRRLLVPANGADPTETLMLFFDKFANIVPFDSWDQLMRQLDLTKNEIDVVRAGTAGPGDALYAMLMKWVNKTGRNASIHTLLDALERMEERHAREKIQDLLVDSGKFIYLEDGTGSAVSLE

[17] = biological target: T5, Tumor necrosis factor receptor superfamily member EDAR (Homo sapiens) (UniProt Q9UNE0); experiment: Binding affinity to human Ectodysplasin-A receptor by surface plasmon resonance method; in short: as §4
T5 sequence (whole entry): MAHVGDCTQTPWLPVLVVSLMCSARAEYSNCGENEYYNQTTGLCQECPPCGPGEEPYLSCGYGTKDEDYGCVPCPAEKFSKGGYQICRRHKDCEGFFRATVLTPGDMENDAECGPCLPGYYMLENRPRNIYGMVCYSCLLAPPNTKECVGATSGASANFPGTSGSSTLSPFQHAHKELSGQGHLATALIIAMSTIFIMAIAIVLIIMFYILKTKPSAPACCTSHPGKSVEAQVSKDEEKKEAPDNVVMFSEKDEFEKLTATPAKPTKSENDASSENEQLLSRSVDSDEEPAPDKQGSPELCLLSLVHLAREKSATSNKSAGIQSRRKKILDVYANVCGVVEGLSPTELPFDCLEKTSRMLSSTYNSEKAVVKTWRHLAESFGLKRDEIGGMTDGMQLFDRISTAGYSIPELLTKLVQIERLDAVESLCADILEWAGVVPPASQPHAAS

Row | Structure (SMILES) | Activity (BL-41 [1]) | Activity (BL-41 [2]) | Activity (BL-41 [3]) | inhibition [4] | Activity (BL-41 [5]) | Activity (D1 [6]) | Activity (D1 [7]) | Activity (D1 [8]) | IC50 [4] | inhibition [9] | Activity (A20) | Activity [10] | Activity [11] | Activity [12] | Activity (D1 [13]) | Activity [14] | Activity [15] | Activity [16] | Activity [17]
1 | C[C@@H](NC(=O)[C@H](CCCCNC(=O)CCCCCNC(=O)[C@H](Cc1ccc(O)cc1)NC(=O)[C@H](Cc1ccc(O)cc1)NC(=O)CNC(=O)[C@@H](N)CCCCN)NC(=O)[C@@H](C)NC(=O)[C@H](CCCCNC(=O)CCCCCNC(=O)[C@H](Cc1ccc(O)cc1)NC(=O)[C@H](Cc1ccc(O)cc1)NC(=O)CNC(=O)[C@@H](N)CCCCN)NC(=O)[C@@H](C)NC(=O)[C@@H](N)CCCCNC(=O)CCCCCNC(=O)[C@H](Cc1ccc(O)cc1)NC(=O)[C@H](Cc1ccc(O)cc1)NC(=O)CNC(=O)[C@@H](N)CCCCN)C(=O)O | inactive | inactive | inactive | inactive | inactive | inactive | inactive | inactive |  |  |  |  |  |  |  |  |  |  | 
2 | NCCCC[C@H](N)C(=O)NCC(=O)N[C@@H](Cc1ccc(O)cc1)C(=O)N[C@@H](Cc1ccc(O)cc1)C(=O)NCCCCCC(=O)O (H-KGYY[Ahx]-OH) | inactive | inactive | inactive | inactive | inactive | inactive | inactive | inactive |  |  |  |  |  |  |  |  |  |  | 
3 | NCCCC[C@H](N)C(=O)NCC(=O)N[C@@H](Cc1ccc(O)cc1)C(=O)N[C@@H](Cc1ccc(O)cc1)C(=O)NCCCCCC(=O)NCCCOCC(COCCCNC(=O)CCCCCNC(=O)[C@H](Cc1ccc(O)cc1)NC(=O)[C@H](Cc1ccc(O)cc1)NC(=O)CNC(=O)[C@@H](N)CCCCN)(COCCCNC(=O)CCCCCNC(=O)[C@H](Cc1ccc(O)cc1)NC(=O)[C@H](Cc1ccc(O)cc1)NC(=O)CNC(=O)[C@@H](N)CCCCN)NC(=O)CCC(N)=O | inactive | inactive | inactive |  | inactive |  |  |  | > 10 µM | 20% |  |  |  |  |  |  |  |  | 
4 | C[C@H]1NC(=O)[C@H](CCCCN)NC(=O)[C@@H](C)NC(=O)[C@H](CCCCN)NC(=O)[C@@H](C)NC(=O)[C@H](CCCCN)NC1=O | inactive | inactive | inactive | inactive | inactive | inactive | inactive | inactive |  |  |  |  |  |  |  |  |  |  | 
5 | C[C@H]1NC(=O)[C@H](CCCCNC(=O)CCCCCNC(=O)[C@H](Cc2ccc(O)cc2)NC(=O)[C@H](Cc2ccc(O)cc2)NC(=O)CNC(=O)[C@@H](N)CCCCN)NC(=O)[C@@H](C)NC(=O)[C@H](CCCCNC(=O)CCCCCNC(=O)[C@H](Cc2ccc(O)cc2)NC(=O)[C@H](Cc2ccc(O)cc2)NC(=O)CNC(=O)[C@@H](N)CCCCN)NC(=O)[C@@H](C)NC(=O)[C@H](CCCCNC(=O)CCCCCNC(=O)[C@H](Cc2ccc(O)cc2)NC(=O)[C@H](Cc2ccc(O)cc2)NC(=O)CNC(=O)[C@@H](N)CCCCN)NC1=O (cyclo(K([Ahx-Tyr-Tyr-Gly-Lys])[dA]K([Ahx-Tyr-Tyr-Gly-Lys])[dA]K([Ahx-Tyr-Tyr-Gly-Lys])[dA])) | Active | Active | Active |  | Active | Active | Active | Active | 0.078 µM |  | Active | Active | inactive | inactive | Active | inactive | inactive | inactive | inactive

— ChEMBL document CHEMBL1240299, “C3-symmetric peptide scaffolds are functional mimetics of trimeric CD40L” (Nat Chem Biol, 2005)
